This experiment addresses Muscarinic acetylcholine receptor M1/M2/M3/M4/M5. Nature of the experiment: Agonistic activity against Muscarinic acetylcholine receptor of guinea pig ileal longitudinal muscle. The essentials:
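Ileal longitudinal muscle strips (1.5 cm) in 10 ml organ baths under 500 mg tension, equilibrated 30 min with bath fluid changed every 10 min. Isotonic contractions recorded during cumulative addition, about 3-fold concentration steps once each response is steady. Response expressed as percent of carbachol maximum. pEC50 determined graphically from dose–response curves, mean of three tests, t test.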

The EC50 is the concentration needed to bring the measured effect to its halfway point.

`CC(=O)OC1CC2CC(OS(=O)(=O)c3ccccc3)CC1N2C` (centres undefined) yielded an EC50 of 50.1 nM. As to `CC(=O)OC1CC2NC1CCC2O` (centres undefined), the EC50 is 79.4 nM. `CCCCCC(=O)OC1CC2CC(OC(C)=O)C(C1)N2C` (centres undefined) had an EC50 of 6.46 nM. On to `CC(=O)OC1CC2CC(=O)CC1N2C` (centres undefined), for which a half-maximal effect (EC50) was put at 14700 nM. With `CC(=O)OC1CC2CC(Cl)CC1N2C` (centres undefined), the EC50 came out at 11400 nM. `CCCCCCCCCC(=O)OC1CC2CC(OC(C)=O)C(C1)N2C` (centres undefined) returned an EC50 of 263 nM. Regarding `CC(=O)OC1CC2CC(OC(C)=O)C(C1)N2C` (centres undefined), the EC50 is 4460 nM. As for `CCCC(=O)OC1CC2CC(OC(C)=O)C(C1)N2C` (centres undefined), the figure is 5010 nM. With `CC(=O)OC1CC2CC(OS(=O)(=O)c3ccc(C)cc3)CC1N2C` (centres undefined), the response was half-maximal at 104 nM (EC50). The molecule `CC(=O)OC1CC2CCCC1N2C` (centres undefined) [Acetic acid 8-methyl-8-aza-bicyclo[3.2.1]oct-6-yl ester] showed an EC50 of 24500 nM. `COc1ccc(S(=O)(=O)OC2CC3CC(OC(C)=O)C(C2)N3C)cc1` (centres undefined) yielded an EC50 of 93.3 nM. This EC50 lies about 260-fold lower than the previous one. Take `CCCCCCCC(=O)OC1CC2CC(OC(C)=O)C(C1)N2C` (centres undefined): the EC50 came out at 1.74 nM. This EC50 is about 54-fold lower than that of the molecule before. Then `CC(=O)OC1CC2CC(OC(=O)/C=C\c3ccccc3)CC1N2C` (centres undefined), with 117000 nM; and `CCC(=O)OC1CC2CC(OC(=O)CC)C(C1)N2C` (centres undefined), with 42600 nM; and `CC(=O)OC1CC2CC(OC(=O)c3ccc(C)cc3)CC1N2C` (centres undefined), with 4360 nM. For `CC(=O)OC1CC2CCC(C1)N2C` (centres undefined), a half-maximal response (EC50) required 79400 nM.

With `COc1ccc(C(=O)OC2CC3CC(OC(C)=O)C(C2)N3C)cc1` (centres undefined), the EC50 came to 30100 nM. `CC(=O)OC1CC2CC(OC(=O)/C=C\c3ccccc3)CC1N2` (centres undefined) showed an EC50 of 1990 nM.

The molecule `CC(=O)OC1CC2CCCC1N2` (centres undefined) [Acetic acid 8-aza-bicyclo[3.2.1]oct-6-yl ester] returned a 50% effective concentration (EC50) of 6.17 nM. This EC50 is about 320-fold lower than that of the molecule before. As for `CCCCCC(=O)OC1CC2CC(OC(=O)CCCCC)C(C1)N2C` (centres undefined), the EC50 was determined as 4.79 nM.

`CN1C2CC(=O)CC1C(O)C2` (centres undefined): the EC50 was 407000 nM.

For `CCCCCCC(=O)OC1CC2CC(OC(C)=O)C(C1)N2C` (centres undefined), the EC50 was determined as 26.9 nM. Compared with the last molecule, the EC50 is about 15000-fold lower.

On to `CC(=O)OC1CC2CC(OS(=O)(=O)c3cccc(C)c3)CC1N2C` (centres undefined), for which the response was half-maximal at 89.1 nM (EC50). Regarding `CC(=O)OC1CC2CC(OS(=O)(=O)c3ccc([N+](=O)[O-])cc3)CC1N2C` (centres undefined), the concentration for a half-maximal effect (EC50) amounted to 44.7 nM.

Source of the values: BindingDB's records for doi:10.1016/j.bmcl.2005.07.045 (Shanghai Second Medical University, 2005).
